Assay results reported in ChEMBL document CHEMBL1142063, “Synthesis of omeprazole analogues and evaluation of these as potential inhibitors of the multidrug efflux pump NorA of Staphylococcus aureus” (2007).

What was measured:
Staphylococcus aureus [1] = test: Increase in 64 ug/ml Norfloxacin antibacterial activity against Staphylococcus aureus SA1199B mutant overexpressing NorA at 128 ug/ml by checker board method; format: functional
Staphylococcus aureus [2] = test: Increase in 16 ug/ml Norfloxacin accumulation in Staphylococcus aureus SA1199B mutant overexpressing NorA measured per milligram of cell protein at 128 ug/ml after 20 mins; format: functional, organism-based
Outline: (§1)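 SA-1199B was grown to mid-exponential phase in MH broth (4–5 h, 37°C, shaken), then washed and resuspended in 50 mM sodium phosphate, pH 7.0. Cells got norfloxacin at one-quarter MIC, alone or with inhibitor at 128 μg/ml. At 5–20 min, cells were spun through silicone-paraffin oil into orthophosphoric acid. Norfloxacin was measured by HPLC fluorescence (ex 240/[…]) as ng/mg BCA protein. Means of triplicate experiments.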

Staphylococcus aureus [3] = test: Increase in 5 ug Norfloxacin antibacterial activity against Staphylococcus aureus SA1199B mutant overexpressing NorA at 128 ug/ml by disk diffusion method; format: functional
Outline: (§2)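 Agar diffusion on Mueller-Hinton agar (adjusted to 20 μg/ml Ca²⁺ and 10 μg/ml Mg²⁺), used plain or with the efflux inhibitor incorporated at the stated concentration. Disks were 5 μg for the fluoroquinolones and 30 μg for chloramphenicol. Plates were incubated overnight at 37°C, and inhibition zone diameters were measured. Values are means of at least three independent experiments.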

Staphylococcus aureus [4] = test: Increase in 16 ug/ml Norfloxacin accumulation in Staphylococcus aureus SA1199B mutant overexpressing NorA measured per mg of cell protein at 128 ug/ml after 5 mins; format: functional, organism-based; outline: as §1
Staphylococcus aureus [5] = test: Increase in 30 ug chloramphenicol antibacterial activity against Staphylococcus aureus SA1199B mutant overexpressing NorA at 128 ug/ml by disk diffusion method; format: functional; outline: as §2
Staphylococcus aureus [6] = test: Increase in 5 ug levofloxacin antibacterial activity against Staphylococcus aureus SA1199B mutant overexpressing NorA at 128 ug/ml by disk diffusion method; format: functional; outline: as §2
Staphylococcus aureus [7] = test: Increase in 5 ug moxifloxacin antibacterial activity against Staphylococcus aureus SA1199B mutant overexpressing NorA at 128 ug/ml by disk diffusion method; format: functional; outline: as §2
Staphylococcus aureus [8] = test: Increase in 5 ug ciprofloxacin antibacterial activity against Staphylococcus aureus SA1199B mutant overexpressing NorA at 128 ug/ml by disk diffusion method; format: functional; outline: as §2
Staphylococcus aureus [9] = test: Increase in 2 ug/ml Norfloxacin antibacterial activity against wild type Staphylococcus aureus SA1199 at 128 ug/ml by checker board method; format: functional
Staphylococcus aureus [10] = test: Antibacterial activity against Staphylococcus aureus; format: functional
Outline: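 Tube broth dilution MIC against SA-1199 and NorA-overproducing SA-1199B in Mueller-Hinton broth with 20 μg/ml Ca²⁺ and 10 μg/ml Mg²⁺. Inoculum was a 4–5 h 37°C culture diluted 1/10 (≈10⁶ CFU/ml). Compound range was 512 to 1 μg/ml, dissolved in DMSO (final ≤4%).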

Staphylococcus aureus [11] = test: Increase in 5 ug sparfloxacin antibacterial activity against Staphylococcus aureus SA1199B mutant overexpressing NorA at 128 ug/ml by disk diffusion method; format: functional; outline: as §2
Staphylococcus aureus [12] = test: Increase in 5 ug ofloxacin antibacterial activity against Staphylococcus aureus SA1199B mutant overexpressing NorA at 128 ug/ml by disk diffusion method; format: functional; outline: as §2
Staphylococcus aureus [13] = test: Increase in 16 ug/ml Norfloxacin accumulation in Staphylococcus aureus SA1199B mutant overexpressing NorA at 128 ug/ml after 20 mins; format: functional; outline: as §1
Staphylococcus aureus [14] = test: Increase in 16 ug/ml Norfloxacin accumulation in wild type Staphylococcus aureus SA1199 at 128 ug/ml after 20 mins; format: functional
Outline: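 Mid-exponential SA-1199 cells were washed and resuspended in 50 mM sodium phosphate, pH 7.0. They were exposed at time zero to norfloxacin at one-quarter MIC, alone or with EPI at 128 μg/ml. At 5–20 min, cells were spun through silicone-paraffin oil into orthophosphoric acid. Lysate norfloxacin was measured by C18 HPLC with fluorescence detection (ex 240, em 280 nm) and normalized to BCA protein (ng/mg). Triplicate experiments, mean reported.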

Compound | MIC (Staphylococcus aureus [1]) [µg/mL] | Drug uptake (Staphylococcus aureus [2]) [ng/mg] | inhibition zone (IZ) (Staphylococcus aureus [3]) [mm] | Drug uptake (Staphylococcus aureus [4]) [ng/mg] | inhibition zone (IZ) (Staphylococcus aureus [5]) [mm] | inhibition zone (IZ) (Staphylococcus aureus [6]) [mm] | inhibition zone (IZ) (Staphylococcus aureus [7]) [mm] | inhibition zone (IZ) (Staphylococcus aureus [8]) [mm] | MIC (Staphylococcus aureus [9]) [µg/mL] | MIC (Staphylococcus aureus [10]) [µg/mL] | inhibition zone (IZ) (Staphylococcus aureus [11]) [mm] | inhibition zone (IZ) (Staphylococcus aureus [12]) [mm] | Activity (Staphylococcus aureus [13]) [%] | Activity (Staphylococcus aureus [14]) [%]
COc1ccc2[nH]c([S+]([O-])Cc3nc4cc(OC)ccc4n4cccc34)nc2c1 (stereo unspecified) | 8 | 400 | 16 | 270 | 27 | 24 | 28 | 24 | 1 | > 512 | 29 | 25 | 40 | 10
Cn1c([S+]([O-])Cc2nc3ccccc3n3cccc23)nc2ccccc21 (stereo unspecified) | 32 |  | 6 |  | 25 | 23 | 27 | 15 | 2 | > 512 | 27 | 20 |  | 
COc1ccc2[nH]c([S+]([O-])Cc3nc4ccccc4n4cccc34)nc2c1 (stereo unspecified) | 8 | 400 | 15 | 270 | 26 | 24 | 28 | 24 | 1 | > 512 | 27 | 25 | 40 | 10
COc1ccc2c(c1)nc(C[S+]([O-])c1nc3ccccc3[nH]1)c1cccn12 (stereo unspecified) | 8 | 400 | 13 | 270 | 26 | 24 | 28 | 22 | 1 | > 512 | 28 | 25 | 40 | 10
COc1ccc2[nH]c([S+]([O-])Cc3nc4ccc(Cl)cc4n4cccc34)nc2c1 (stereo unspecified) | 16 | 400 | 10 | 270 | 25 | 23 | 27 | 19 | 1 | > 512 | 27 | 21 | 40 | 10
[O-][S+](Cc1nc2ccccc2n2cccc12)c1ncc[nH]1 (stereo unspecified) | 32 |  | 6 |  | 25 | 22 | 27 | 15 | 2 | > 512 | 27 | 19 |  | 
COc1ccc2c(c1)nc([S+]([O-])Cc1nc3ccccc3n3cccc13)c1cccn12 (stereo unspecified) | 32 |  | 6 |  | 25 | 22 | 27 | 17 | 2 | > 512 | 27 | 19 |  | 
Cn1ccnc1[S+]([O-])Cc1nc2ccccc2n2cccc12 (stereo unspecified) | 32 |  | 6 |  | 25 | 22 | 27 | 14 | 2 | > 512 | 27 | 19 |  | 
[O-][S+](Cc1nc2ccccc2n2cccc12)c1ccccn1 (stereo unspecified) | 32 |  | 6 |  | 25 | 22 | 27 | 17 | 2 | > 512 | 27 | 20 |  | 
